Bioassay records (PubChem)
UPR CHOP act: activators of apoptotic CHOP UPR arm, primary screen, cell-based, CHO-CHOP luciferase reporter, luminescence, uHTS; UPR activation; percent of tunicamycin response over DMSO baseline; activation, % at 10 µM; actives 0.34% (n = 330,000); AID 449763, 2010;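 active = at 10 µM dose, activation of 40% or more, normalized to positive control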;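 note: 100% = tunicamycin at 10 µg/mL and 0% = DMSO alone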
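Evaluation: % reporter activation, DMSO baseline versus tunicamycin full activation; System: CHO-CHOP luciferase reporter cell line; Input: 500 cells/well; Incubation: 6 h compound treatment, 37 °C; Measured by: Steady-Glo luciferase luminescence; Dosing: one dose, 10 µM in 0.5% DMSO; Buffer or medium: F12 medium, 10% FBS; Benchmarks: positive tunicamycin 10 µg/mL, negative DMSO alone.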
UPR XBP1 act: activators of adaptive XBP1 UPR arm, primary screen, cell-based, CHO-XBP1 luciferase reporter, luminescence, uHTS. actives 0.33% (n = 330,000). activation, % at 20 µM. IRE1-XBP1 UPR activation; percent of tunicamycin response, DMSO as zero;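 active = versus positive control, 20 µM dose yields 30% or more activation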;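 note: 100% = tunicamycin at 10 µg/mL and 0% = DMSO only wells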
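Material: CHO-XBP1 cells stably carrying IRE1-XBP1-driven luciferase reporter | Medium: F12 with 10% serum | Compound dosing: 20 µM single concentration, DMSO 1% | Incubation: Overnight seeding at 37 °C, 6 h compound treatment at 37 °C | Detection: Steady-Glo luminescence read | Read-out basis: % activation of reporter signal versus tunicamycin and DMSO controls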
CHOP inh: inhibitors of CHOP promoter induction, primary screen, cell-based, unfolded protein response, luciferase reporter; CHO-K1 CHOP-promoter luciferase, tunicamycin-induced, 15-18 h; inhibition, % at 10 µM; actives 3.8% (n = 220,000);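 active = compounds that reduced the stress-induced luciferase reporter signal by more than about 70% of percent inhibition, limit read from the data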;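 note: 0% = tunicamycin plus vehicle and 100% = wells without tunicamycin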
A1 inh: caspase 3/7 activation in MEF A1-2A-BIM cells, primary screen, A1 inhibitor project, cell-based, luminescence, HTS | Caspase-Glo 3/7 luminescence, 3 h; percent of clofoctol response, vehicle zero | caspase activation, % (no concentration beside the values) | actives 0.066% (n = 330,000) | AID 2462, 2010;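 active = over half of replicate activation scores above 10%, or exactly half above 10 with the replicate mean above 10; inconclusive = replicate mean below 10 yet half the replicates above 10; inactive = over half of replicates below 10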
* hit, by the source's call; ? = inconclusive; / = not tested or not shown. The sample as a whole holds a higher share of hits than the screen did.

SMILES | UPR CHOP act | UPR XBP1 act | CHOP inh | A1 inh
CCOC(=O)c1cc(CC)sc1NC(=O)CC1Sc2ccc(C(F)(F)F)cc2NC1=O (stereo not drawn) | 1 | -1 | 82* | 0
CC(C)CCNC(=O)c1cccc(S(=O)(=O)N2CCc3ccccc32)c1 | 0 | 3 | 6 | 1
Cc1cccc2sc(NC(=O)CCNS(=O)(=O)c3cccs3)nc12 | -1 | -1 | 51 | 0
Cc1ccc(-c2nc(N)n(C(=O)Cc3ccccc3)n2)cc1 | 0 | -2 | 86* | 0
Cc1ccccc1NC(=O)CCNS(=O)(=O)c1cccc2nsnc12 | -2 | -5 | / | 0
CCOc1ccc(NC(=O)C(CC(=O)O)Cc2ccccc2)cc1 (stereo not drawn) | 1 | 0 | 23 | 0
CCN1CCN(c2nnc(-c3ccccc3)c3ccccc23)CC1 | 1 | -7 | / | 0
CC1CCN(S(=O)(=O)c2ccc3c(c2)oc(=O)n3CC(=O)NCc2ccc3c(c2)OCO3)CC1 | 2 | -4 | 83* | 0
Cc1csc(NC(=O)CSc2nnc(NC(=O)C3CC(=O)N(c4ccccc4)C3)s2)n1 (stereo not drawn) | 1 | -1 | 38 | 1
COc1cccc(NC(=O)CN(C)C(=O)c2csc3c2CCCC3)c1 | 1 | -1 | / | 0
NC(=O)CC(NC(=O)Cc1cccc2ccccc12)c1ccc(NC2CCCCCC2)c([N+](=O)[O-])c1 (stereo not drawn) | -1 | 0 | 96* | 1
Cc1ccccc1C(=O)N1CCC(C(=O)Nc2ccc(S(=O)(=O)N3CCCCC3)cc2)CC1 | 0 | -2 | / | 0
Cc1ccc(OCC(O)Cn2c3ccccc3c3ccccc32)cc1 (stereo not drawn) | -1 | 1 | 62 | 1
CCOc1cc(CNc2ccc(N(C)C)cc2)cc(Br)c1OCC(=O)NC(C)(C)C | -2 | 2 | 95* | 0
COc1ccccc1C(=O)NC(=S)/C=C1/N(C)c2ccccc2C1(C)C | 5 | 1 | 73* | 1
CCOc1ccc(N(CC(=O)NCc2cccnc2)S(=O)(=O)c2ccc(F)cc2)cc1 | 0 | -3 | / | 0
CCOC(=O)CN(C(=O)COC(=O)C1=NNC(=O)CC1)c1ccc(F)cc1 | 1 | 1 | / | 1
O=[N+]([O-])c1cc(Cl)cc(/C=N\Nc2ccccn2)c1O | -1 | -1 | 93* | 0
Cc1ccc2nc(-c3ccc(NC(=O)CSc4nccc(=O)[nH]4)cc3)sc2c1 | 2 | 2 | -14 | -3
O=c1c2c(nc3cc(-c4ccc(Br)cc4)[nH]n13)CCCC2 | 4 | 0 | 73* | -3
CC1(C)Cc2c(ccc3ccccc23)/C(=C/C#N)N1 | -2 | 3 | 71* | 1
CCCCC1=CC2=C(c3ccco3)C(=O)C(C)(OC(=O)c3ccc(OC)cc3)C(=O)C2=CN1CCOC (stereo not drawn) | 3 | 3 | -199 | 1
CC(C)(C)NC(=O)CSc1nc2ccc(NC(=O)CSc3nnc(N)s3)cc2s1 | -2 | -1 | 70* | 0
CC(=O)Nc1ccc(NC(=O)C(C)OC(=O)c2ccc(OCc3c(C)noc3C)cc2)cc1 (stereo not drawn) | -1 | -1 | 12 | 0
COc1ccc(-c2[nH]ncc2N=Nc2ccccc2)cc1 | 2 | 2 | 73* | 0
SMILES | UPR CHOP act | UPR XBP1 act | CHOP inh | A1 inh
COc1ccc(-c2[nH]c(-c3ccc(C)cc3)nc2SCC(=O)Nc2nccs2)cc1 | 1 | -1 | 23 | 1
CCCCCCCCNC(=O)/C(C#N)=C/c1ccccc1[N+](=O)[O-] | 2 | -3 | 94* | 0
Cc1cccc(N2CC(C(=O)Nc3nnc(SCC(=O)N4CCOCC4)s3)CC2=O)c1 (stereo not drawn) | 0 | -1 | / | 1
CCC(=O)Nc1cccc(NC(=S)NC(=O)c2cc3ccccc3o2)c1 | 1 | -5 | 94* | -1
Cc1csc(NC(=O)C(CC(C)C)NS(=O)(=O)c2ccc3c(c2)oc(=O)n3C)n1 (stereo not drawn) | 2 | 1 | 97* | 1
S=C(c1ccc(-c2ccccc2Cl)o1)N1CCOCC1 | 4 | 3 | 71* | -6
O=C(CSc1nnnn1-c1ccccc1)Nc1ccc(Cl)cc1 | 1 | 1 | 88* | 1
O=S1(=O)CC/C(=N/Nc2ccc(C(F)(F)F)cn2)c2cc(F)ccc21 | -2 | -2 | 95* | 0
CN(C(=O)COC(=O)CCC(=O)c1ccc(Cl)cc1)c1c(N)n(Cc2ccccc2)c(=O)[nH]c1=O | 0 | 2 | / | 0
COc1ccccc1Nc1ncnc2c1cnn2-c1cccc(C)c1 | 6 | 0 | -20 | 1
Cc1cccc(NC(=O)c2nc[nH]c2C(=O)N[C@@H](C)C(=O)OCc2ccccc2)c1 | 0 | -5 | 90* | 0
CCOC(=O)C1=C(C)NC(=O)NC1c1ccc(-c2ccc(Cl)cc2)o1 (stereo not drawn) | -2 | 0 | 45 | 1
O=C(CN1CCOCC1)Nc1nc(-c2ccc3c(c2)CCN3S(=O)(=O)c2ccccc2)cs1 | 1 | 2 | 12 | -1
O=C(O)c1cc(NC(=O)c2ccc(Cl)c([N+](=O)[O-])c2)cc(C(=O)O)c1 | 1 | -3 | 2 | -1
COc1ccc2nc(NC(=O)CC3Oc4ccccc4NC3=O)sc2c1 (stereo not drawn) | 1 | -3 | 75* | 0
O=C(Nc1ccc(Cl)c(-c2nc3ccccc3[nH]2)c1)c1ccc2c(c1)OCO2 | 2 | 5 | 64 | 1
COc1cc2c3nnc(-c4ccccc4)c-3cn(Cc3ccccc3F)c2cc1OC | 1 | 10 | -69 | 1
COc1ccc2[nH]c(=O)c(CN(Cc3cccs3)Cc3nnnn3C(C)(C)C)cc2c1 | 3 | 0 | 47 | 0
O=C(CCC1CCCCC1)Nc1ccccc1O | 3 | 5 | 73* | -12
CC(C)Cc1nnc(NC(=O)Nc2ccccc2)s1 | 2 | 1 | 70* | 0
CN1c2ccccc2C(C)(C)[C@]12C=Cc1cc(O)ccc1O2 | -1 | 2 | 95* | 0
CSc1cccc(NC(=O)CCC(=O)O)c1 | 0 | -3 | 26 | 0
C=C(C)C1CC=C(C)/C(=N\NC(=O)CCC(=O)Nc2ccc(C)c(C)c2)C1 (stereo not drawn) | 3 | -1 | 77* | 1
COC(=O)c1cc2c(s1)-c1ccccc1CC2 | 6 | 3 | 91* | 0
CC(C)(C)N(Cc1ccccc1)C(=O)COC(=O)CNS(=O)(=O)c1ccc2ccccc2c1 | -3 | -4 | / | 1
CCc1ccccc1NC(=O)CN(C)C(=O)c1cc(C2CC2)nc2c1cnn2C(C)C | -1 | 1 | / | -1
COC(=O)c1ccc2c(=O)n(CCCCCC(=O)O)c(=S)[nH]c2c1 | -3 | -5 | 73* | 2
CC(C)(C)c1ccc(Cn2c(=N)n(CC(O)c3ccco3)c3ccccc32)cc1 (stereo not drawn) | -2 | 3 | 76* | -2
